Sampled rows, rich in hits. Any-hit rate of the full collection: about 5.3%.
CSC inhib = blocks cancer stem cells. cancer stem cell-like cells viability, luminescence. inhibition, % at 7.5 µM. actives 1.1% (n = 300,000); in the data active = inhibition above about 75%; inconclusive = no clear call, values can overlap the other calls; tested in HMLE shEcad cells
T cruzi repl = T. cruzi replication inhibition; actives 1.4% (n = 300,000); T. cruzi beta-gal in NIH3T3, luminescence, 90 h; inhibition, % (concentration not given with the values);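 active = mean inhibition across valid replicates above about 55%, limit read from the data; inconclusive = mean below that limit but half or more replicates reach it; inactive = mean below it, under half of replicates reach it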;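 also: signal also drops with host cell toxicity which is not excluded here; higher percent means less beta-gal luminescence so fewer parasites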
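System: NIH/3T3 fibroblasts plus reporter T. cruzi. Medium: DMEM plus 2% FBS. Probe or stimulus: 5000 reporter trypomastigotes per well. Compound: single 50 nL compound addition per well in DMSO. Incubation: co-culture of at least 90 h after 3 h attachment. Detection: GalScreen β-gal luminescence, detergent lysis, 60 min. Evaluation: parasite load inhibition, %.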
Mdm2-MdmX inh = disrupts the human Mdm2-MdmX interaction; O15151+Q00987; SaOS-2 split-luciferase Mdm2/MdmX complementation, luminescence; inhibition, % at 8 µM; actives 3% (n = 330,000);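 active = inhibition of at least 50% at 8 µM in the primary screen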
Target sequence (O15151 whole entry, looked up): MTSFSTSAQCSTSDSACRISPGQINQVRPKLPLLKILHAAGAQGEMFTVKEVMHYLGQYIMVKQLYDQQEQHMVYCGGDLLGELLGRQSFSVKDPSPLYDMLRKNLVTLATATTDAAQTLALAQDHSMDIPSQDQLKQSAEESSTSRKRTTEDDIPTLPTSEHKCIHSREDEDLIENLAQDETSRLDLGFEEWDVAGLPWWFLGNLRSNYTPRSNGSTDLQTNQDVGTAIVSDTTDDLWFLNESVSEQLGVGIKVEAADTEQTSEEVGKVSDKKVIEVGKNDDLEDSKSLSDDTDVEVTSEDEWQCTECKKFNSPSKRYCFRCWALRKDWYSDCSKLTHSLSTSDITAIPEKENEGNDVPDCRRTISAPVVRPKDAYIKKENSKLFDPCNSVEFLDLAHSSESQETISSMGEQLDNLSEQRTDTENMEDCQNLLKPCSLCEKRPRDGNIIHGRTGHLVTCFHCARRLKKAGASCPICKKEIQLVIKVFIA
Target sequence (Q00987 whole entry, looked up): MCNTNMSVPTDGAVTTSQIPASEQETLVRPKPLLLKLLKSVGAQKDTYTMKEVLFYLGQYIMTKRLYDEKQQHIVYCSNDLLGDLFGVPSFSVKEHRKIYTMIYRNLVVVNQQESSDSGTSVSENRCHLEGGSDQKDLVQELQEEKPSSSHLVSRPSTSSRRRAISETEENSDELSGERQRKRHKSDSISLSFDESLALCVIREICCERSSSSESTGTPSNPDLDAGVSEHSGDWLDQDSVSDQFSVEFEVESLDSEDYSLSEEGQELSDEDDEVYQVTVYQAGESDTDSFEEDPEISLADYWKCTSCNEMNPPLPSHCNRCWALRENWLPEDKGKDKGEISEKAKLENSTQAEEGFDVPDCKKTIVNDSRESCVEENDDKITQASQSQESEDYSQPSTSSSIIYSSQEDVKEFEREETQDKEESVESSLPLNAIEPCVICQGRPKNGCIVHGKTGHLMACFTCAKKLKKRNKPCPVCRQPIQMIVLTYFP
Calb FLC = affects C. albicans growth with fluconazole | C. albicans CaCi-2 (fluconazole-resistant clinical isolate) + fluconazole, Alamar Blue growth, 48 h | growth inhibition, % (test concentration not listed) | actives 0.57% (n = 300,000) | AID 1979;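 active = growth inhibition above about 58% in most replicates, limit read from the data, passing the limit was not always enough; inconclusive = exactly half the replicates above a set limit; inactive = most replicates below a set limit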;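 also: all wells also contain fluconazole at 8 µg/ml as a sub-toxic cotreatment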
Beta cell apopt = beta cell apoptosis inhibition; INS-1E cytokine-induced death, ATP luminescence, 48 h; percent of positive-control rescue, neutral wells zero; protection from apoptosis, % (no concentration beside the values); actives 0.8% (n = 300,000); AID 435005;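 active = Every replicate reaches about 75%, or at least half do and their mean reaches it too, limit read from the data; inconclusive = At least half of replicates reach the limit but their mean does not; inactive = Under half of replicates reach the limit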;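 also: higher means more ATP so stronger rescue from cytokine killing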
NALP3 yeast inh = NALP3 inhibition in yeast; Yeast reconstituted NLRP3/ASC/caspase-1, beta-gal luminescence, 24 h; inhibition, % at 10 µM; actives 0.39% (n = 330,000); AID 2825;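 active = inhibition of 50% or more; inactive = inhibition below 50%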
A number is an active result; – = inactive; ? = inconclusive; · = no result shown.

SMILES	CSC inhib	T cruzi repl	Mdm2-MdmX inh	Calb FLC	Beta cell apopt	NALP3 yeast inh
Cc1c(C)n(-c2ccccc2)c2ncnc(NCCCN(C)C)c12	–	–	–	–	–	–
CN(C)c1ccc(/C=C2\CCCCC2=O)cc1	–	–	–	–	–	–
CCOC(=O)c1ccc(-c2ccc3oc(-c4ccsc4)cc(=O)c3c2)cc1F	–	·	–	·	–	–
BrC(=C\c1ccccc1)/C=N/n1cnnc1	·	–	·	86.2	·	·
CN(Cc1ccccc1)CC(O)COc1ccc(CNCc2nccn2C)cc1 (configuration not stated)	–	–	–	–	–	–
C=CCOC(=O)C1=C(C)N=C2SCCC(=O)N2C1c1cccs1 (configuration not stated)	–	–	–	–	–	–
OCC1(Cc2cccc(Cl)c2)CCCN(Cc2sc(N3CCCC3)nc2Cl)C1 (configuration not stated)	–	–	–	–	–	–
CCN1C(=O)[C@@H]2[C@@H](c3ccc(-c4ccc(C(C)=O)cc4)cc3)N3CCC[C@@]3(C(=O)OC)[C@@H]2C1=O	–	–	–	–	–	–
CCCC(=O)N1CCN(c2ccc(NC(=O)c3ccc([N+](=O)[O-])o3)cc2)CC1	·	–	·	–	·	·
O=C(c1ccoc1)N1CCC2(CC1)Oc1ccc(Cl)cc1C(=O)C21CC(c2cccnc2)=NO1 (configuration not stated)	–	–	–	–	–	–
O=C(N/N=C/c1ccc([N+](=O)[O-])o1)c1ccc2c(c1)OCO2	–	69	–	–	–	–
CCCCc1ccc(Nc2nc(CCC)cc(=O)[nH]2)cc1	102.3	–	–	–	–	–
Cc1onc(-c2c(Cl)cccc2Cl)c1C(=O)NNc1ccccc1	91	–	–	–	–	–
CCCCc1c(O)nc(SCC(=O)Nc2cccc3ccccc23)n(-c2ccccc2OC)c1=O	–	–	–	83	–	–
CCOC(=O)c1ccc(NC(=S)N2CCN(C)CC2)cc1	–	–	–	–	–	–
O=C(C1CCCN(Cc2ccc(Cl)cc2)C1)N1CCCCC1 (configuration not stated)	–	57	–	–	–	–
CCN(C[C@H]1N[C@@](Cc2ccccc2)(C(=O)OC)[C@H]2C(=O)N(Cc3ccccc3)C(=O)[C@@H]12)S(=O)(=O)c1ccc(C(F)(F)F)cc1	·	·	–	·	·	–
CCOC(=O)C1CCN(C(=O)c2ccc(NS(=O)(=O)c3ccc(F)cc3C)cc2)CC1	–	–	–	–	–	–
CCOC(=O)c1c(NC(=O)CN2CCCCC2)sc(CN(C)C)c1-c1ccccc1	–	67.7	–	–	–	–
CN(C(=O)c1coc(=O)c2ccccc12)c1ccc(Br)cc1	–	–	–	–	–	–
O=C(Nc1nc2ccccc2n1Cc1ccc(Cl)cc1)c1ccco1	–	76	–	–	–	–
CCc1ccc(NC(=O)c2cnc3n(c2=O)CCS3)cc1	–	–	–	–	·	–
CNC(=O)c1c(NC(=O)c2ccc(S(=O)(=O)N3CCCc4ccccc43)cc2)sc2c1CCN(C)C2	76	–	–	–	–	–
Cc1ccc(NC(=O)c2ccc([N+](=O)[O-])o2)cc1C	–	?	–	117	·	–
COc1ccc(NC(=O)CN(C)C(=O)/C=C/c2ccc(S(=O)(=O)N3CCCCCC3)cc2)cc1	–	–	–	–	75	–
SMILES	CSC inhib	T cruzi repl	Mdm2-MdmX inh	Calb FLC	Beta cell apopt	NALP3 yeast inh
CCOC(=O)c1c(-c2ccc(-c3ccccc3)cc2)csc1NC(=O)CCN1CCOCC1	105.0	–	·	–	–	·
Cc1ccc(C(=O)N(C)c2ccc(OCC(=O)N3c4ccc(C)cc4C4CN(C)CCC43)cc2)cc1 (configuration not stated)	–	68	–	–	–	–
Cn1ncc2c(Nc3ccc(O)cc3)nc(Cl)nc21	–	–	–	–	–	–
COc1cccc(/C=N/NC(=O)c2ccoc2C)c1O	–	–	–	–	86	–
O=c1cc(CCl)nc2sc3ccccc3n12	–	61	–	–	–	–
CCCCN(CCCNC(=O)C1CCCN(S(=O)(=O)CC)C1)Cc1ccccc1 (configuration not stated)	·	–	–	–	–	–
Cc1ccc(CSc2ccc(-c3ccc4c(c3)OCO4)nn2)cc1	79	–	–	–	–	–
CCCCCCSc1cccc(-c2nc3ccc(Cl)cn3c2NCc2ccccc2)c1	75.9	–	–	–	–	–
CC[C@]12c3[nH]c4ccccc4c3CCN1C(=O)C(CC(=O)NCC13CC4CC(CC(C4)C1)C3)C[C@@H]2C(=O)N1CCN(C(=O)c2ccco2)CC1 (some centres not stated)	–	·	–	·	–	–
COc1ccc(Cc2nc(-c3ccc(NC(=O)c4cccnc4)cc3)no2)cc1	–	–	–	–	107	–

From PubChem
